# Measured values reported in ChEMBL document CHEMBL1145945, “Synthesis and biological evaluation of iodinated and fluorinated 9-(2-hydroxypropyl) and 9-(2-hydroxyethoxy)methyl purine nucleoside analogues” (J Med Chem, 2003).
# How the values were obtained:
# SW-620 = assay: Inhibitory concentration required to inhibit human colon carcinoma (SW620) cells by 50%; type: functional, cell-based
# Procedure, shortened: (§1)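 Cells grown as monolayers in D-MEM or RPMI 1640 with 10% FBS at 37 °C, 5% CO2, plated at 5 × 10⁴/mL. Viable cells by MTT absorbance at 570 nm. IC50 from manual graphical fit; mean ± SD of four parallel samples in three experiments.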
# FM3A = assay: Inhibitory concentration required to inhibit mammary carcinoma (FM3A) cell line by 50%; type: functional, cell-based; conditions: Mus musculus
# [1] = Inhibitory concentration required to inhibit pancreatic carcinoma (MiaPaCa2) cells by 50%; type: functional, Homo sapiens
# Procedure, shortened: (§2)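 Monolayer cells in D-MEM or RPMI 1640 with 10% FBS, 37 °C, 5% CO2, seeded at 3 × 10⁴/mL. MTT read-out at 570 nm as % growth. IC50 by manual graphical fitting; mean ± SD, four parallel samples, three experiments.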
# L1210 = assay: Inhibitory concentration required to inhibit murine leukemia (L1210) cell line by 50%; type: functional, cell-based; conditions: Mus musculus
# MOLT-4 = assay: Inhibitory concentration required to inhibit human T-lymphocyte (Molt4/C8) cell line by 50%; type: functional, cell-based
# CCRF-CEM = assay: Inhibitory concentration required to inhibit human T-lymphocyte (CEM) cell line by 50%; type: functional, cell-based
# HeLa = assay: Inhibitory concentration required to inhibit cervical carcinoma (HeLa) cells by 50%; type: functional, cell-based; conditions: Homo sapiens; procedure, shortened: as §2
# HBL = assay: Inhibitory concentration required to inhibit melanoma (HBL) cells by 50%; type: functional, cell-based; conditions: Homo sapiens
# Procedure, shortened: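 Monolayer culture in D-MEM or RPMI 1640 plus 10% FBS, 37 °C, 5% CO2. MTT assay at 570 nm, expressed as % growth. IC50 graphically fitted by hand; four parallel samples, three experiments.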
# WI-38 = assay: Inhibitory concentration required to inhibit diploid fibroblasts (WI38) by 50%; type: functional, cell-based; conditions: Homo sapiens; procedure, shortened: as §1
# HT-29 = assay: Inhibitory concentration required to inhibit human colon carcinoma (HT-29) cells by 50%; type: functional, cell-based; procedure, shortened: as §2
# HEp-2 = assay: Inhibitory concentration required to inhibit laryngeal carcinoma (Hep2) cells by 50%; type: functional, cell-based; conditions: Homo sapiens; procedure, shortened: as §2
# FM3A (Mus musculus) = assay: Inhibitory concentration required to inhibit mammary carcinoma (FM3A) cell line by 50%
SMILES,IC50 (SW-620),IC50 (FM3A),IC50 [1],IC50 (L1210),IC50 (MOLT-4),IC50 (CCRF-CEM),IC50 (HeLa),IC50 (HBL),IC50 (HT-29),IC50 (HEp-2),IC50 (FM3A (Mus musculus)),IC50 (WI-38)
OCCOCn1cnc2c(S)nc(F)nc21,> 500 µM,155 µM,> 500 µM,170 µM,164 µM,117 µM,> 500 µM,> 500 µM,> 500 µM,> 500 µM,,> 500 µM
CC(=O)OC(C)Cn1cnc2c(S)nc(F)nc21 (stereo not given),> 500 µM,368 µM,> 500 µM,226 µM,> 500 µM,> 500 µM,> 500 µM,> 500 µM,> 500 µM,200 µM,,> 500 µM
CC(=O)OC(C)Cn1cnc2c(N)nc(I)nc21 (stereo not given),> 500 µM,462 µM,> 500 µM,421 µM,436 µM,381 µM,> 500 µM,> 500 µM,> 500 µM,> 500 µM,,> 500 µM
CC(O)Cn1cnc2c(N)nc(I)nc21 (stereo not given),> 500 µM,452 µM,> 500 µM,490 µM,> 500 µM,465 µM,> 500 µM,> 500 µM,> 500 µM,> 500 µM,,> 500 µM
Nc1nc(I)nc2c1ncn2COCCO,> 500 µM,> 500 µM,> 500 µM,> 500 µM,> 500 µM,> 500 µM,> 500 µM,> 500 µM,> 500 µM,> 500 µM,,> 500 µM
CC(=O)OC(C)Cn1cnc2c(Cl)nc(N)nc21 (stereo not given),> 500 µM,> 500 µM,> 500 µM,> 500 µM,> 500 µM,> 500 µM,> 500 µM,> 500 µM,> 500 µM,> 500 µM,,> 500 µM
COc1nc(I)nc2c1ncn2COCCO,> 500 µM,> 500 µM,> 500 µM,> 500 µM,> 500 µM,> 500 µM,> 500 µM,> 500 µM,> 500 µM,> 500 µM,,> 500 µM
CC(O)Cn1cnc2c(F)nc(N)nc21 (stereo not given),> 500 µM,,> 500 µM,> 500 µM,> 500 µM,> 500 µM,63 µM,25 µM,> 500 µM,,> 500 µM,> 500 µM
CC(=O)OCCOCn1cnc2c(S)nc(F)nc21,> 500 µM,136 µM,> 500 µM,40 µM,35 µM,37 µM,> 500 µM,> 500 µM,> 500 µM,> 500 µM,,> 500 µM
CC(O)Cn1cnc2c(S)nc(F)nc21 (stereo not given),> 500 µM,> 500 µM,> 500 µM,> 500 µM,> 500 µM,> 500 µM,> 500 µM,> 500 µM,> 500 µM,> 500 µM,,> 500 µM

# Continued, in another order:
IC50 (SW-620),IC50 (FM3A),IC50 [1],IC50 (L1210),IC50 (MOLT-4),IC50 (CCRF-CEM),IC50 (HeLa),IC50 (HBL),IC50 (HT-29),IC50 (HEp-2),IC50 (FM3A (Mus musculus)),SMILES,IC50 (WI-38)
3.55 µM,47 µM,14.5 µM,13 µM,12.3 µM,15.9 µM,5.13 µM,5.25 µM,6.42 µM,6.31 µM,,CC(=O)OC(C)Cn1cnc2c(Cl)nc(I)nc21 (stereo not given),14.1 µM
> 500 µM,479 µM,> 500 µM,> 500 µM,> 500 µM,> 500 µM,> 500 µM,> 500 µM,> 500 µM,> 500 µM,,CC(O)Cn1cnc2c(Cl)nc(I)nc21 (stereo not given),> 500 µM
0.16 µM,366 µM,25 µM,128 µM,370 µM,381 µM,89 µM,630 µM,> 500 µM,10 µM,,CC(=O)OC(C)Cn1cnc2c(S)nc(N)nc21 (stereo not given),0.4 µM
4.2 µM,2 µM,> 500 µM,3.2 µM,8.9 µM,7.5 µM,5 µM,15.8 µM,> 500 µM,4.9 µM,,CC(=O)OCCOCn1cnc2c(S)nc(N)nc21,> 500 µM
8.9 µM,93 µM,93.3 µM,37 µM,41 µM,44 µM,50 µM,44.7 µM,75.9 µM,10 µM,,CC(=O)OC(C)Cn1cnc2c(Cl)nc(F)nc21 (stereo not given),100 µM
15.8 µM,34 µM,> 500 µM,8.6 µM,9.4 µM,11 µM,398 µM,19.9 µM,> 500 µM,56.2 µM,,CC(=O)OCCOCn1cnc2c(Cl)nc(I)nc21,63.1 µM
